Experimental data as given in ChEMBL document CHEMBL1142895, “Discovery of a new insecticide lead by optimizing a target-diverse scaffold: tetrazolinone derivatives” (2007).
Active and inactive are the calls of the source. The calls are words filed in the database; no cut-off is given here.

Tests used:
[1] = test system: Brassica rapa subsp. oleifera; experiment: Inhibition of root growth of Brassica campestris at 100 mg/L; type: functional
Summary of the method: (§1)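 Seeds of each species were grown in Petri dishes with 10 seeds per dish, at 28 °C, 70–80% RH, 16:8 h light:dark photoperiod and 3000 lx light for 5 days. Root and stem lengths were measured for the 10 seeds and averaged. Each test and its controls were run in three replicates, and the data were given probit analysis.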

Triticum aestivum [2] = experiment: Inhibition of stem growth of Triticum aestivum at 100 mg/L; type: functional; summary of the method: as §1
Sorghum bicolor [3] = experiment: Inhibition of root growth of Sorghum bicolor at 100 mg/L; type: functional; summary of the method: as §1
Echinochloa crus-galli [4] = experiment: Herbicidal activity against Echinochloa crus-galli at 450 g ai/ha in greenhouse in vivo test; type: functional, organism-based
Tetranychus cinnabarinus = experiment: Insecticidal activity against Tetranychus cinnabarinus at 250 mg/L; type: functional
Summary of the method: (§2)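 Groups of 10 of each species were placed in glass Petri dishes and sprayed with test solution using a Potter sprayer. After air-drying, they were held under normal rearing conditions. Mortality at 72 h was taken from the number and size of live larvae relative to untreated controls.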

Radish [5] = experiment: Inhibition of stem growth of Raphanus sativus at 100 mg/L; type: functional; summary of the method: as §1
Cucumis sativus [6] = experiment: Herbicidal activity against Cucumis sativus at 450 g ai/ha in greenhouse in vivo test; type: functional, organism-based
Triticum aestivum [7] = experiment: Herbicidal activity against Triticum aestivum at 450 g ai/ha in greenhouse in vivo test; type: functional, organism-based
[8] = test system: Brassica rapa subsp. oleifera; experiment: Herbicidal activity against Brassica campestris at 450 g ai/ha in greenhouse in vivo test; type: functional, organism-based
Radish [9] = experiment: Inhibition of root growth of Raphanus sativus at 100 mg/L; type: functional; summary of the method: as §1
Echinochloa crus-galli [10] = experiment: Inhibition of stem growth of Echinochloa crus-galli at 100 mg/L; type: functional; summary of the method: as §1
Sorghum bicolor [11] = experiment: Inhibition of stem growth of Sorghum bicolor at 100 mg/L; type: functional; summary of the method: as §1
Triticum aestivum [12] = experiment: Inhibition of root growth of Triticum aestivum at 100 mg/L; type: functional; summary of the method: as §1
Cucumis sativus [13] = experiment: Inhibition of stem growth of Cucumis sativus at 100 mg/L; type: functional; summary of the method: as §1
Sorghum bicolor [14] = experiment: Herbicidal activity against Sorghum bicolor at 450 g ai/ha in greenhouse in vivo test; type: functional, organism-based
Echinochloa crus-galli [15] = experiment: Inhibition of root growth of Echinochloa crus-galli at 100 mg/L; type: functional; summary of the method: as §1
Aphis = experiment: Insecticidal activity against Aphis medicagini at 250 mg/L; type: functional; summary of the method: as §2
[16] = test system: Brassica rapa subsp. oleifera; experiment: Inhibition of stem growth of Brassica campestris at 100 mg/L; type: functional; summary of the method: as §1
Radish [17] = experiment: Herbicidal activity against Raphanus sativus at 450 g ai/ha in greenhouse in vivo test; type: functional, organism-based
Cucumis sativus [18] = experiment: Inhibition of root growth of Cucumis sativus at 100 mg/L; type: functional; summary of the method: as §1

| SMILES | inhibition at 100 µg/mL [1] | inhibition at 100 µg/mL (Triticum aestivum [2]) | inhibition at 100 µg/mL (Sorghum bicolor [3]) | Activity (Echinochloa crus-galli [4]) | Activity (Tetranychus cinnabarinus) | inhibition at 100 µg/mL (Radish [5]) | Activity (Cucumis sativus [6]) | Activity (Triticum aestivum [7]) | Activity [8] | inhibition at 100 µg/mL (Radish [9]) | inhibition at 100 µg/mL (Echinochloa crus-galli [10]) | inhibition at 100 µg/mL (Sorghum bicolor [11]) | inhibition at 100 µg/mL (Triticum aestivum [12]) | inhibition at 100 µg/mL (Cucumis sativus [13]) | Activity (Sorghum bicolor [14]) | inhibition at 100 µg/mL (Echinochloa crus-galli [15]) | Activity (Aphis) | inhibition at 100 µg/mL [16] | Activity (Radish [17]) | inhibition at 100 µg/mL (Cucumis sativus [18]) |
| --- | --- | --- | --- | --- | --- | --- | --- | --- | --- | --- | --- | --- | --- | --- | --- | --- | --- | --- | --- | --- |
| CCOC(=O)C(C)Sc1nnc(Cn2nnn(-c3ccc(Cl)cc3)c2=O)o1 (stereo not given) | 80% | 0% | 0% | inactive | 0% | 0% | inactive | inactive | inactive | 0% | 0% | 0% | 0% | 0% | inactive | 0% | 8.3% | 60% | inactive | 0% |
| CCSc1nnc(Cn2nnn(-c3ccc(Cl)cc3)c2=O)s1 | 60% | 40% | 70% | inactive | 5.7% | 40% | inactive | inactive | inactive | 50% | 70% | 60% | 50% | 30% | inactive | 60% | 82.5% | 60% | inactive | 0% |
| CCOC(=O)Cn1nnn(-c2ccc(Cl)cc2)c1=O | 85% | 30% | 20% | inactive | 0% | 40% | inactive | inactive | inactive | 80% | 0% | 20% | 30% | 0% | inactive | 0% | 8.3% | 70% | inactive | 0% |
| CCCCSc1nnc(Cn2nnn(-c3ccc(Cl)cc3)c2=O)s1 | 50% | 40% | 50% | inactive | 5.7% | 0% | inactive | inactive | inactive | 30% | 30% | 40% | 40% | 0% | inactive | 70% | 0% | 40% | inactive | 0% |
| O=c1n(Cc2nnc(SCc3ccccc3F)s2)nnn1-c1ccc(Cl)cc1 | 80% | 80% | 70% | inactive | 0% | 60% | inactive | inactive | inactive | 80% | 70% | 70% | 80% | 70% | inactive | 60% | 18.6% | 70% | inactive | 70% |
| CCCCCCSc1nnc(Cn2nnn(-c3ccc(Cl)cc3)c2=O)s1 | 70% | 30% | 60% | inactive | 4.3% | 30% | inactive | inactive | inactive | 40% | 0% | 40% | 0% | 0% | inactive | 0% | 0% | 40% | inactive | 0% |
